Screening data from PubChem BioAssay.
TbHK1 inh: T. brucei hexokinase 1 inhibition; recombinant TbHK1, G6PDH-coupled NADH A340; inhibition, % at 10 µM; actives 0.11% (n = 220,000); AID 1430;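 active = inhibition of 50% or more in the single-dose primary screen; inactive = inhibition below 50%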
RanGTP-Imp inh: disruptors of Ran-importin-beta complex formation – biochemical, FRET, CFP-Ran, YFP-importin-beta, homogeneous, primary screen; cell-free CFP-Ran/YFP-importin-beta FRET ratio; inhibition, % (test concentration not listed); actives 1.1% (n = 300,000); AID 2216;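 active = more than half of the replicate wells show a fall in the fluorescence ratio signal beyond about 16%, limit read from the data, passing the limit was not always enough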;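 also: 0% = DMSO wells and 100% = Ran loaded with GDP instead of GTP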
14-3-3 Bad inh: disrupts binding of bovine 14-3-3 zeta to phospho-Bad peptide; P63103; TR-FRET 14-3-3zeta/Dy647-pBad peptide displacement, 1 h; inhibition, % at 21.7 µM; actives 0.71% (n = 220,000); AID 781;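 active = inhibition above about 70%, limit read from the data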;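 also: 0% = full 14-3-3 plus peptide FRET controls and 100% = background without 14-3-3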
Runt-SMMHC FRET: Runt domain-CBFb-SMMHC interaction inhibition; inhibition, % at 20 µM; Q01196+Q13951; Cerulean-Runt/Venus-CBFb-SMMHC FRET ratio 530/480, 1 h; actives 0.74% (n = 220,000);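 active = mean inhibition across duplicate retests at 20 µM reaching about 50%, limit read from the data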;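 also: 0% = DMSO wells and 100% = wells with excess untagged CBFb-SMMHC; inhibitors lower the FRET ratio by blocking Runt binding to CBFb-SMMHC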
Hck Nef HTS: blocks Nef-activated human Hck kinase. P08631. Recombinant Hck-YEEI plus Nef, Z-Lyte FRET kinase assay. inhibition, % at 20 µM. actives 0.68% (n = 220,000). AID 463187;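 active = Hck-Nef kinase inhibition above about 50%, limit read from the data; inactive = inhibition below that limit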;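 also: 0% = DMSO with Hck plus Nef and 100% = Hck alone without Nef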
Target sequence (P08631 whole entry, looked up): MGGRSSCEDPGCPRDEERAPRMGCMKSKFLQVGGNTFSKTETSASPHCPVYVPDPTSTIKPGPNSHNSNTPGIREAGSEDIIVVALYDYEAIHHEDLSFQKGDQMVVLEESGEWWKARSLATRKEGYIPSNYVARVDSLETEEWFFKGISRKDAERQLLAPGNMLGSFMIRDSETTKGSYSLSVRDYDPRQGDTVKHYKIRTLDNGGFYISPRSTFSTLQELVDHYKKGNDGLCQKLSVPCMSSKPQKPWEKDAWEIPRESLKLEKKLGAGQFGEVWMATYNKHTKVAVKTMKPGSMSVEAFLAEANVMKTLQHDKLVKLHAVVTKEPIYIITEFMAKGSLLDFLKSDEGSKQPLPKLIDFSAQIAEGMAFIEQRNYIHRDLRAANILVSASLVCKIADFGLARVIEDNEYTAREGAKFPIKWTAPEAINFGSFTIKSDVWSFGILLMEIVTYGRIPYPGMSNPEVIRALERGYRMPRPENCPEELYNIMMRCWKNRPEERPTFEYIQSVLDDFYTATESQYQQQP
Runt-CBFb FRET: blocks binding of human RUNX1 Runt domain to CBFb; Q01196+Q13951; inhibition, % at 20 µM; actives 0.46% (n = 220,000); Cerulean-Runt/Venus-CBFb FRET ratio 530/480, 1 h;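 active = inhibition over about 50% at 20 µM in the single-dose screen, limit read from the data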;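 also: 0% = DMSO wells and 100% = excess unlabeled CBFb competitor control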
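Buffer or medium: Tris pH 7.5 buffer with BSA. Assay system: Cerulean-labeled Runt domain protein. Amount: each fluorescent fusion protein 100 nM. Read-out basis: loss of energy transfer signal. Incubation: 1 h compound exposure, room temperature. Probe or stimulus: Venus-CBFb binding partner, 100 nM. Detection: FRET, excitation 422 nm, emission at 530 and 480 nm.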
Hck-Nef confirm: confirmation of Hck-Nef kinase inhibitors; shares compounds with Hck Nef HTS; Recombinant Hck-YEEI:Nef, Z-Lyte FRET kinase assay; calls only at 10 µM; actives 28% (n = 1,300); AID 463188;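 active = average inhibition of at least 50%, with Z-scores no higher than 3 in both the phospho-tyrosine peptide and fluorescence counterscreens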
* hit, by the source's call; i = inactive; ? = inconclusive; nt = not tested or not shown; + = active, no number. A selection: hits, their analogues and other compounds. The true share with any hit is near 2.2%.

SMILES	TbHK1 inh	RanGTP-Imp inh	14-3-3 Bad inh	Runt-SMMHC FRET	Hck Nef HTS	Runt-CBFb FRET	Hck-Nef confirm
O=C(/C=C/c1ccco1)NC(=S)Nc1ccccc1O	-22	-4	-1	-82	54*	-18	+
CC1(C)CC(=O)C/C(=N\NC(=O)CCc2ccc(S(=O)(=O)N3CCOCC3)cc2)C1	-4	0	-11	5	20	2	nt
COc1ccc(CCn2c(SCC(=O)Nc3cc(C)on3)nc3ccsc3c2=O)cc1OC	-13	nt	20	1	65*	-2	i
O=c1c(-c2ccc(O)cc2)coc2cc(O)cc(O)c12	-35	2	0	-2	52*	15	i
O=c1cc(-c2ccc(O)c(O)c2)oc2cc(O)cc(O)c12	-13	-7	22	-80	91*	10	+
Cc1ccc2cc3c(NC(=O)c4ccco4)nn(C)c3nc2c1	-17	23*	-4	27	16	17	nt
S=c1[nH]nc(-c2cc(-c3ccccc3)n[nH]2)n1/N=C/c1c(Cl)cccc1Cl	-7	-1	66	11	72*	13	+
COc1ccc(-n2ncc3c(SCC(=O)N4CCN(c5ccccc5OC)CC4)ncnc32)cc1	-6	?	4	-1	1	-3	nt
Cc1c(NS(=O)(=O)c2ccccc2)c(=O)n(-c2ccccc2)n1C	3	-2	-4	-2	-2	1	nt
N#Cc1ccc(/C=C\c2nccc3c2[nH]c2ccccc23)cc1	-3	103*	31	90	57*	17	i
CCOc1cc(/C=C2\SC(=Nc3ccccc3)N(c3ccccc3)C2=O)ccc1OCC(=O)O	-26	4	-4	-13	2	-2	nt
O=c1ccc2[n+]([O-])c3ccc(O)cc3oc-2c1	8	?	25	9	51*	7	i
COc1ccc(-c2oc3ncn(CCN4CCOCC4)c(=N)c3c2-c2ccc(OC)cc2)cc1	-39	0	-5	2	20	-2	nt
c1ccc(-c2oc3ncnc(NCCCN4CCOCC4)c3c2-c2ccccc2)cc1	-19	6	-1	0	61*	1	+
COc1ccc(-c2nnn(CC(=O)NCCc3ccc(OC)c(OC)c3)n2)cc1	-5	1	-8	-1	97*	0	i
Cc1ccc(NC(=S)NC(=O)/C=C/c2ccco2)c(O)c1	-10	2	3	-33	85*	-4	+
CC(Sc1nc(N)cc(=O)[nH]1)C(=O)Nc1cccc(Cl)c1 (stereo not given)	22	-13	-7	-3	7	-2	nt
COc1cccc(CCc2nnc(CCC(=O)N3CCN(Cc4ccccn4)CC3)o2)c1	-2	-3	-2	0	13	0	nt
CCc1ccccc1NCC(=O)Nc1ccc(Cl)c(C(F)(F)F)c1	28	0	3	-2	0	0	nt
COC(=O)CNC(=O)CSc1nc(N)cc(=O)[nH]1	-7	-3	8	-1	2	0	nt
CCCCN=C1NN=C(c2cc3ccccc3o2)CS1	-9	1	-8	5	4	1	nt
O=C(NCCc1ccccn1)c1cc2ccccc2o1	nt	-2	nt	nt	nt	nt	nt
N#CC1=C(N)Oc2cc(N)ccc2C1c1ccsc1 (stereo not given)	-6	33*	-3	23	1	23	nt
Cc1ccc(/C=C2/SC(=S)N(C3CCCCC3)C2=O)o1	nt	2	nt	nt	nt	nt	nt
COC(=O)c1ccc(C(=O)OC)c(NC(=O)c2cc3ccccc3o2)c1	-8	nt	nt	nt	10	nt	nt
CCOC(=O)c1sc(N2N=C(C)C(N=Nc3cccc(C)c3)C2=O)nc1C (stereo not given)	-17	0	97*	-8	100*	-2	+
COc1cc2c(cc1OC)[C@H](C)N(C(=O)NCc1ccccc1)CC2	nt	4	nt	nt	nt	nt	nt
CSc1nc(=S)n(-c2cc(C)ccc2C)c(C)c1C(C)=O	nt	-1	nt	nt	nt	nt	nt
